Experimental findings from ChEMBL document CHEMBL4330104, “Synthesis, biological evaluations and computational studies of N-(3-(-2-(7-Chloroquinolin-2-yl)vinyl) benzylidene)anilines as fungal biofilm inhibitors” (Bioorg Med Chem Lett, 2019) are described below.

Usually MIC stands for the lowest concentration that inhibits growth of the organism. Low readings indicate inhibition by little substance, high ones a need for much substance. A word on the IC50: it is the concentration at which inhibition is half-maximal. A low value points to higher potency.

In one test the test system is Bacillus subtilis. Nature of the test: Antibacterial activity against Bacillus subtilis NCIM 2063 after 24 hrs by two-fold serial dilution method. It is filed as functional. The note with it: NCIM 2063, 24 h. The essentials:
(§1)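 Bacterial inocula taken from 24 h nutrient agar cultures at 37±1 °C, brought to […] with sterile saline, grown in nutrient broth. Compounds tested as two-fold serial dilutions at 400, 200, 100, 50, 25, 12.5, 6.25 and 3.13 µg/mL, with ciprofloxacin as reference. Incubation at 37±1 °C; MIC read after 24 h.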

The test system of the next test is Pseudomonas aeruginosa. Nature of the test: Antibacterial activity against Pseudomonas aeruginosa NCIM 2036 after 24 hrs by two-fold serial dilution method. It is filed as functional. The settings on record: NCIM 2036, 24 h. Put shortly: as §1
Another test deals with Escherichia coli. In words: Antibacterial activity against Escherichia coli NCIM 2256 after 24 hrs by two-fold serial dilution method. The note with it: NCIM 2256, 24 h. It is filed as functional. Put shortly: as §1
In test [1] the test system is Candida albicans. Nature of the test: Antifungal activity against Candida albicans NCIM 3471 after 48 to 72 hrs by SDA agar dilution method. The format is functional. Put shortly: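 CLSI agar method. Compounds dissolved in DMSO. C. albicans subcultured on Sabouraud dextrose agar at 25 °C for 72 h, suspended in sterile water at 10^5 cells/mL, and inoculated onto test, drug-free and DMSO control plates. Plates incubated at 25 °C. MIC taken as the lowest concentration that prevents macroscopically visible colonies, read at 48 h and 72 h.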
A general note: In agar dilution, organisms are placed on agar that contains the substance at set levels.

In test [2] the test system is Candida albicans. Nature of the test: Antibiofilm activity against Candida albicans NCIM 3471 after 24 hrs by MTT assay. The format is functional, organism-based. The note with it: NCIM 3471, 24 h. The essentials: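 Biofilms formed from C. albicans at 10^5 cells/well in RPMI, exposed to 0–100 µM compound (fluconazole reference) for 24 h at 30 °C. Wells washed with phosphate buffer, then MTT (1 µg/µL) added for 3 h in the dark. Formazan dissolved in DMSO, absorbance read at 575 nm. IC50 for 50% biofilm inhibition taken from the inhibition curve.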
A general note: Tetrazolium dyes change colour on reduction, which living cells bring about.

A further test has as its system Staphylococcus aureus. In words: Antibacterial activity against Staphylococcus aureus NCIM 2901 after 24 hrs by two-fold serial dilution method. The format is functional. The settings on record: NCIM 2901, 24 h. Put shortly: as §1

Converted amounts (≈) assume the structure as drawn.

Turning to `O=[N+]([O-])c1cccc(/N=C/c2cccc(/C=C/c3ccc4ccc(Cl)cc4n3)c2)c1`, the MIC in the test on Bacillus subtilis worked out at 17.4 µg/mL (≈ 42 µM); in the test with Pseudomonas aeruginosa, 190 µg/mL (≈ 459 µM); against Escherichia coli, 185 µg/mL (≈ 447 µM); in the test on Candida albicans [1] it was 106 µg/mL (≈ 256 µM); against Staphylococcus aureus, 104 µg/mL (≈ 252 µM). For the same compound, it took 83.6 µM to reach half-maximal inhibition in the test with Candida albicans [2] (IC50).

Take `COc1ccc(/N=C/c2cccc(/C=C/c3ccc4ccc(Cl)cc4n3)c2)cc1`: the minimal inhibitory concentration (MIC) in the test on Bacillus subtilis came out at 17.6 µg/mL (≈ 44.1 µM); in the test with Pseudomonas aeruginosa, 167 µg/mL (≈ 419 µM); in the test on Escherichia coli, 120 µg/mL (≈ 301 µM); against Candida albicans [1] it was 105 µg/mL (≈ 263 µM); with Staphylococcus aureus, 94.8 µg/mL (≈ 238 µM). Further, the concentration for half-maximal inhibition (IC50) with Candida albicans [2] came out at 97.5 µM.

For the compound `Clc1ccc(/N=C/c2cccc(/C=C/c3ccc4ccc(Cl)cc4n3)c2)cc1`, the MIC with Bacillus subtilis is 31.6 µg/mL (≈ 78.4 µM); against Pseudomonas aeruginosa it was 228 µg/mL (≈ 567 µM); in the test on Escherichia coli it was 45 µg/mL (≈ 112 µM); against Candida albicans [1], 94.2 µg/mL (≈ 234 µM); in the test with Staphylococcus aureus it was 170 µg/mL (≈ 422 µM). Further, inhibition in the test with Candida albicans [2] was half-maximal at 66.2 µM (IC50).

`Cc1ccc(/N=C/c2cccc(/C=C/c3ccc4ccc(Cl)cc4n3)c2)cc1`: the MIC against Bacillus subtilis amounted to 17 µg/mL (≈ 44.3 µM); in the test with Pseudomonas aeruginosa, 177 µg/mL (≈ 462 µM); in the test on Escherichia coli, 205 µg/mL (≈ 535 µM); in the test with Candida albicans [1], 164 µg/mL (≈ 429 µM); against Staphylococcus aureus, 98.5 µg/mL (≈ 257 µM). The IC50 with Candida albicans [2] is 96.2 µM.

For the compound `FC(F)(F)c1cccc(/N=C/c2cccc(/C=C/c3ccc4ccc(Cl)cc4n3)c2)c1`, the MIC was determined as 33.4 µg/mL (≈ 76.5 µM) against Bacillus subtilis; 142 µg/mL (≈ 325 µM) against Pseudomonas aeruginosa; 102 µg/mL (≈ 233 µM) against Escherichia coli; 191 µg/mL (≈ 437 µM) in the test on Candida albicans [1]; 71.3 µg/mL (≈ 163 µM) against Staphylococcus aureus. This compound registered an IC50 with Candida albicans [2] of 87.2 µM.

In the case of `Clc1ccc2ccc(/C=C/c3cccc(/C=N/c4ccccc4)c3)nc2c1`, the minimal inhibitory concentration (MIC) against Bacillus subtilis is 32.4 µg/mL (≈ 87.7 µM); in the test on Pseudomonas aeruginosa, 102 µg/mL (≈ 277 µM); against Escherichia coli, 110 µg/mL (≈ 298 µM); in the test with Candida albicans [1] it was 98.8 µg/mL (≈ 268 µM); with Staphylococcus aureus it was 91.6 µg/mL (≈ 248 µM). Moreover, the midpoint of inhibition with Candida albicans [2], the IC50, lay at 199 µM.

`Cc1ccccc1/N=C/c1cccc(/C=C/c2ccc3ccc(Cl)cc3n2)c1`: the minimal inhibitory concentration (MIC) with Bacillus subtilis stood at 136 µg/mL (≈ 356 µM); in the test on Pseudomonas aeruginosa it was 185 µg/mL (≈ 483 µM); against Escherichia coli it was 68.5 µg/mL (≈ 179 µM); against Candida albicans [1], 104 µg/mL (≈ 273 µM); against Staphylococcus aureus, 85.3 µg/mL (≈ 223 µM). In the test on Candida albicans [2], this compound registered a half-inhibitory concentration (IC50) of 166 µM.

With `O=[N+]([O-])c1ccc(/N=C/c2cccc(/C=C/c3ccc4ccc(Cl)cc4n3)c2)cc1`, the MIC was 15.7 µg/mL (≈ 37.9 µM) in the test with Bacillus subtilis; 200 µg/mL (≈ 484 µM) in the test with Pseudomonas aeruginosa; 150 µg/mL (≈ 362 µM) in the test on Escherichia coli; 121 µg/mL (≈ 293 µM) in the test on Candida albicans [1]; 166 µg/mL (≈ 400 µM) against Staphylococcus aureus. The compound also came in with an IC50 in the test on Candida albicans [2] of 92.1 µM.

For the compound `FC(F)(F)c1ccccc1/N=C/c1cccc(/C=C/c2ccc3ccc(Cl)cc3n2)c1`, the minimal inhibitory concentration (MIC) in the test with Bacillus subtilis came out at 36.2 µg/mL (≈ 82.9 µM); in the test with Pseudomonas aeruginosa, 250 µg/mL (≈ 572 µM); against Escherichia coli, 67.5 µg/mL (≈ 155 µM); in the test on Candida albicans [1], 282 µg/mL (≈ 646 µM); against Staphylococcus aureus it was 55.3 µg/mL (≈ 127 µM). This compound displayed an IC50 in the test with Candida albicans [2] of 94.3 µM.

Turning to `FC(F)(F)c1ccc(/N=C/c2cccc(/C=C/c3ccc4ccc(Cl)cc4n3)c2)cc1`, the MIC in the test with Bacillus subtilis worked out at 37.7 µg/mL (≈ 86.2 µM); against Pseudomonas aeruginosa, 91.5 µg/mL (≈ 209 µM); with Escherichia coli, 84.5 µg/mL (≈ 193 µM); in the test on Candida albicans [1], 174 µg/mL (≈ 399 µM); in the test on Staphylococcus aureus it was 89.7 µg/mL (≈ 205 µM). The IC50 with Candida albicans [2] was 51.2 µM.

In the test with Pseudomonas aeruginosa, `O=C(O)c1cn(C2CC2)c2cc(N3CCNCC3)c(F)cc2c1=O` [CIPROFLOXACIN] had a minimal inhibitory concentration (MIC) of 50 µg/mL (≈ 151 µM).

The compound `OC(Cn1cncn1)(Cn1cncn1)c1ccc(F)cc1F` [FLUCONAZOLE] registered an MIC against Candida albicans [1] of 50 µg/mL (≈ 163 µM).
